Bioassay records as filed in PubChem.
Sampled rows, rich in hits. Any-hit rate of the full collection: about 0.41%.
TNAP inh hiacc: inhibitors of human TNAP at high phosphate acceptor concentration. inhibition, % at 20 µM. P05186. AID 1135. 200,000 compounds, 0.03% hits. purified TNAP, CDP-star luminescence, 1 M DEA;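 active means over 50% inhibition of tissue-nonspecific alkaline phosphatase at 20 µM in the single-dose screen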;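 further: plate controls were DMSO wells for no effect and EDTA-quenched wells as full inhibition for full effect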
ABCB1 inh: inhibitors of human ABCB1 transporter, ABCG2 counter-screen | P08183 | CCRF-Adr cells, JC-1 efflux, flow cytometry | inhibition, % at 6.6 µM | 190,000 compounds, 0.067% hits | AID 1326; in the data active means inhibition above about 40%;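 further: 0% = vehicle and 100% = reference inhibitor; higher value means more JC-1 retained so stronger ABCB1 efflux block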
TNAP inh noacc: blocks human TNAP activity with no phosphate acceptor present; P05186; purified TNAP, CDP-star luminescence, 30 min; inhibition, % at 20 µM; 200,000 compounds, 0.26% hits;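 active means tissue-nonspecific alkaline phosphatase inhibition above about 50% at 20 µM in the single-dose screen, limit read from the data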;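 further: 0% = DMSO negative control and 100% = EDTA positive control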
ABCG2 block: inhibitors of human ABCG2 transporter, ABCB1 counter-screen | Q9UNQ0 | IgMXP3 cells, JC-1 efflux, flow cytometry | inhibition, % at 6.6 µM | 190,000 compounds, 0.1% hits;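 active means inhibition above 80%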;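 further: 0% = DMSO and 100% = nicardipine control wells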
Target sequence (Q9UNQ0 whole entry, looked up): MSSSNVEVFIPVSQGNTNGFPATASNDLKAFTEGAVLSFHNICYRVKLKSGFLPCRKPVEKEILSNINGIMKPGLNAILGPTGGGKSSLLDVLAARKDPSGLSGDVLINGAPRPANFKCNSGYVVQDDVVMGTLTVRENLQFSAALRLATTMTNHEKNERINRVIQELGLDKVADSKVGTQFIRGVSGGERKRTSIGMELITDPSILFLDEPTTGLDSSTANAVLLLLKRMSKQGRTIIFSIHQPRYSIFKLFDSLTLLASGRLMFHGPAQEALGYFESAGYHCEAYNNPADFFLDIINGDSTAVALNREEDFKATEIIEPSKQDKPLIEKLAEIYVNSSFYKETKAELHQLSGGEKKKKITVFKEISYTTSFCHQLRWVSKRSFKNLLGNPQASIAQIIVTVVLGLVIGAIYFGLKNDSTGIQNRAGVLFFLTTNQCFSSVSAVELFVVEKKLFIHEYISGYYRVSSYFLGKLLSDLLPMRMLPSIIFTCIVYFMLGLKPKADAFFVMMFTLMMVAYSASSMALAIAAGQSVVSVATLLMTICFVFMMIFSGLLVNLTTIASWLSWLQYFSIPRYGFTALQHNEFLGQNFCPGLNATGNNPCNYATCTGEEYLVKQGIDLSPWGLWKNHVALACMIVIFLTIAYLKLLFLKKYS
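material = IgMXP3 (ABCG2) plus far-red-tagged CCRF-Adr (ABCB1) cells | amount = 3 million cells/mL, equal mix of both lines | also added = JC-1 transporter substrate | dosing = one concentration, 6.6 µM final | schedule = 10 min at 25 °C | measured by = flow cytometric JC-1 green MFI at 530 nm | read-out basis = percent efflux inhibition, scaled nicardipine 100% to DMSO 0%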
TNAP act hiacc: activators of human TNAP at high phosphate acceptor concentration; purified TNAP, CDP-star luminescence, 1 M DEA, 30 min; hits give high values; 0 = EDTA background, 1 = DMSO-only activity; AID 1136; 200,000 tested, under 10 active; activation factor at 20 µM;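 active means activation factor at least 2 at 20 µM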
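Test system – human TNAP · Doses – 20 µM single point · Incubation – 30 min, room temperature · Signal – luminescent substrate turnover signal · Read-out basis – activation factor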
Starred values were filed as active, the others as inactive; nt = no result given.

SMILES	TNAP inh hiacc	ABCB1 inh	TNAP inh noacc	ABCG2 block	TNAP act hiacc
CCc1cccc(NC(=O)c2cc(OC)c(OC)c(OC)c2)c1	-4.9	0.6	-11.2	3.7	1
CCC(=O)n1nc(-c2ccc(OC)cc2)nc1N	-2.6	0.0	50.6*	0.8	1
c1ccc(-n2ncc3c2ncn2cnnc32)cc1	9.4	0.0	75.6*	0.2	0.9
CCCCNC(=S)Nc1cc([N+](=O)[O-])ccc1C	0.6	-0.1	-1.4	0.8	1
CC(=O)c1cccc(N(C(=O)Cn2nnc3ccccc32)C(C(=O)NC2CCCCC2)c2cn(C)nc2C)c1 (stereo not given)	-0.4	nt	-4.7	nt	1
Cc1cc(C)nc(NN2C(=O)/C(=C/c3ccc(O)cc3)SC2=S)n1	43.3	0.4	93.8*	1.2	0.6
COc1cc(/C=C2\C(=O)N(c3ccc(NC(C)=O)cc3)N=C2c2ccccc2)ccc1O	42.5	0.0	54.8*	-9.3	0.6
N=C(N)SCc1ccccn1	-1.8	0.3	51.2*	4.7	1
CC1(C(=O)CSc2n[nH]c(-c3ccccc3Cl)n2)CCC(=O)O1 (stereo not given)	-3.5	-0.1	53.8*	-1.1	1
CN=C(NC1CCCCC1)c1ccc(Cl)cc1	1.0	-0.2	0.2	0.1	1
CC1CN(C(=O)Nc2ccccc2)c2ccccc2-[n+]2ccsc21 (stereo not given)	0.9	-0.2	71.7*	-2.6	1
Cc1nc2c3cnn(-c4ccccc4)c3ncn2n1	-1.9	0.4	54.0*	3.7	1
O=C(NCC1CCCO1)C(c1ccc(F)cc1)N(Cc1ccc2c(c1)OCO2)C(=O)c1ccc(CN2CCOCC2)o1 (stereo not given)	0.8	-0.1	-2.6	0.2	1
COc1cc(OC)c(OC)cc1/C=N/NC(=O)c1cc(-c2cccn2C)n[nH]1	10.1	-0.1	85.4*	3.7	0.9
COc1ccc(CN(Cc2ccc(C(=O)O)cc2)C(=S)Nc2ccc(C)cc2)cc1OC	1.8	-0.3	-0.5	-0.7	1
Cc1cccc(C)c1OCc1nnc2c3cnn(C)c3ncn12	-2.1	0.1	73.7*	4.5	1
O=C(NC1CCCCC1)C(c1ccc(O)c(O)c1)N(C(=O)Cn1nnc2ccccc21)c1cccc(O)c1 (stereo not given)	-0.1	0.1	50.6*	0.3	1
CC(=O)Nc1cc(-c2ccc(F)cc2)[nH]n1	2.4	-0.2	90.7*	0.3	1
O=C(CSc1ncn[nH]1)NCCOc1ccccc1	3.6	0.2	13.1	0.8	1
CCOc1cc(S(=O)(=O)NCc2cccnc2)c(C)cc1C	-8.6	0.2	-9.2	3.1	1.1
CC(C)=CCc1c(O)ccc2c1OC(c1ccc(O)c(O)c1)CC2=O (stereo not given)	-1.5	-0.1	53.7*	1.8	1
c1ccc(-n2ncc3c2ncn2nnnc32)cc1	-4.6	0.4	2.5	1.3	1
O=C(OCC(=O)N1CCCCCC1)c1n[nH]c(=O)c2ccccc12	-6.9	-1.6	-7.2	-0.4	1.1
O=C1/C(=C\c2ccc(O)c(O)c2)C(c2ccccc2)=NN1c1ccccc1	38.2	-0.2	88.5*	-0.1	0.6
O=C1NN(c2ccccc2)C(=O)/C1=C\c1ccc(-c2cc([N+](=O)[O-])ccc2O)o1	44.2	-0.7	51.8*	-2.4	0.6
SMILES	TNAP inh hiacc	ABCB1 inh	TNAP inh noacc	ABCG2 block	TNAP act hiacc
C/C(=N\NC(=O)CSCc1ccccc1Cl)c1cc(O)ccc1O	6.4	0.5	75.1*	2.8	0.9
COc1cc(C(c2c(C)[nH][nH]c2=O)c2c(C)[nH][nH]c2=O)cc(OC)c1OC	-1.3	0.1	-7.3	2.3	1
CC1CCN(C(=O)COC(=O)c2n[nH]c3ccccc23)CC1	-0.3	0.2	58.3*	0.4	1
COc1cc(C(c2c(C)[nH][nH]c2=O)c2c(C)[nH][nH]c2=O)ccc1OS(=O)(=O)c1ccccc1	71.8*	nt	28.6	nt	0.3
COc1cc(C(c2c(C)[nH][nH]c2=O)c2c(C)[nH][nH]c2=O)ccc1OC(C)C	87.1*	0.5	81.8*	11.3	0.1
O=C(CSc1ncn[nH]1)Nc1nc(-c2ccccc2)cs1	-7.9	0.1	84.5*	2.1	1.1
COc1cc(/C=N/NC(=O)c2cc(-c3c(C)nn(-c4ccccc4)c3C)n[nH]2)ccc1O	1.1	-0.5	-43.6	-0.9	1
COc1ccc(-c2csc(NC(=O)CSc3ncn[nH]3)n2)cc1OC	-0.8	-0.4	-6.2	15.1	1
CCOc1cc(/C=C2\C(=O)N(c3nc(-c4ccc(Br)cc4)cs3)N=C2c2ccccc2)ccc1O	22.5	0.6	30.5	-0.3	0.8
CC1CC2(CC(C)(C(=O)CSc3n[nH]c(-c4ccccc4Cl)n3)OC2=O)C(=O)O1 (stereo not given)	-3.4	-1.7	52.9*	14.9	1
COC(=O)c1n[nH]c2ccccc12	-7.7	-0.6	55.3*	-1.7	1.1
COc1cc(/C=N/NC(=O)c2cc(-c3ccc4c(c3)OCO4)n[nH]2)ccc1O	-1.6	-1.3	87.3*	-1.4	1
CCOCCCNCc1ccc(OCCC(C)C)c(OC)c1	-3.0	0.8	-18.9	6.8	1
Cc1cc(NN)nc(NS(=O)(=O)c2ccccc2)n1	-6.1	-0.1	50.5*	-0.6	1.1
O=C(Nc1ccccc1)N1CCc2scc[n+]2-c2ccccc21	0.3	-1.0	69.7*	-4.2	1
O=c1c2cc(N3CCOCC3)ccc2[nH]c(=S)n1CCCN1CCN(c2ccccc2F)CC1	-4.3	53.1*	-5.0	32.7	1
CCc1nnc2c3cnn(-c4ccccc4)c3ncn12	4.0	1.3	52.6*	5.2	1
Cc1ccc(NC(=O)CCC(=O)N/N=C/c2cc([N+](=O)[O-])ccc2O)cc1	5.5	0.0	14.4	1.5	0.9
COCCNC(=O)C(=O)NNC(=O)CCc1ccccc1	-5.6	0.1	-5.6	-0.2	1.1
O=c1c2cc(N3CCOCC3)ccc2[nH]c(=S)n1CCCN1CCCCCC1	-0.8	0.8	-7.7	5.5	1
O=C(CSc1n[nH]c(-c2ccccc2Cl)n1)NCc1cccc(C(=O)O)c1	-0.2	0.4	93.0*	0.5	1
COCCN(C(=O)Cc1cccs1)C(C(=O)NC1CCCC1)c1cc(OC)c(OC)c(OC)c1 (stereo not given)	-5.1	1.7	-8.1	3.0	1.1
Cc1cc(=O)oc2cc(OCC(=O)N/N=C/c3cc([N+](=O)[O-])ccc3O)ccc12	13.1	-0.8	88.8*	-3.8	0.9
Cc1ccc(-n2ncc3c2ncn2c(C)nnc32)cc1C	-0.2	0.5	83.5*	7.1	1
O=c1[nH]cc(NCCNc2ncc(C(F)(F)F)cc2Cl)c(=O)[nH]1	-2.5	0.1	-7.9	4.6	1
Cc1nonc1C(=O)N/N=C/c1cccc(O)c1	1.9	-0.4	-6.6	76.5	1
CCCC(C)C(=O)Nc1ccc(S(=O)(=O)Nc2nccs2)cc1 (stereo not given)	-1.7	0.3	-5.7	3.7	1
